Source: ChEMBL document CHEMBL1143822, “Three-dimensional quantitative structure-activity relationship analysis of human CYP51 inhibitors” (Drug Metab Dispos, 2007)

T1: Lanosterol 14-alpha demethylase (Homo sapiens, UniProt Q16850)
T1 sequence (Q16850 whole entry): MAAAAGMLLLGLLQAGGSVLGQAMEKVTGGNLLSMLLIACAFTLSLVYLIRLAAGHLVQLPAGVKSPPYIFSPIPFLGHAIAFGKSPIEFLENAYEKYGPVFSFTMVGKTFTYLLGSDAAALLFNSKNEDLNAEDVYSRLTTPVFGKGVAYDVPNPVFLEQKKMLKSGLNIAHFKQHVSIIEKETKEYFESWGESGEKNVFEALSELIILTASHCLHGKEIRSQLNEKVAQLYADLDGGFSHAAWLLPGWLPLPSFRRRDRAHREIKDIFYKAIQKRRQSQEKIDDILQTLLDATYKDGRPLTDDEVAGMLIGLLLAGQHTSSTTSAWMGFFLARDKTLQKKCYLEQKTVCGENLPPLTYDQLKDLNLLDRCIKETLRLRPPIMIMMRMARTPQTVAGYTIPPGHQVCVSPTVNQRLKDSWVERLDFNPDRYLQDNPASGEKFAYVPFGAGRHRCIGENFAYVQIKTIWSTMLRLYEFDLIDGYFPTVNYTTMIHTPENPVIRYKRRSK


Key:
[1] = target: T1, Lanosterol 14-alpha demethylase; test: Inhibition of human CYP51 expressed in Topp 3 cells by lanosterol demethylase assay; type: cell-based
In short: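 0.5 ml phosphate buffer pH 7.4 with KCN, NADPH regenerating system, 60 min at 37 °C. Triene product extracted and quantified by chromatography (ergosterol internal standard). IC50 read from plot of % activity remaining vs concentration.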

[2] = target: T1, Lanosterol 14-alpha demethylase; test: Binding affinity to human CYP51
[3] = substrate: CC(C)=CCC[C@@H](C)[C@H]1CC[C@@]2(C)C3=C(CC[C@]12C)[C@@]1(C)CC[C@H](O)C(C)(C)[C@@H]1CC3; test: Binding affinity to human reconstituted CYP51

| Molecule | IC50 [1] [µM] | also measured |
| --- | --- | --- |
| O=C(N[C@@H](Cc1c[nH]cn1)C(=O)N1CCC(O)CC1)c1cc2cc(Cl)ccc2[nH]1 | 1.3 |  |
| O=C(N[C@@H](Cc1ccc(O)cc1)C(=O)N1CCC(O)CC1)c1cc2cc(Cl)ccc2[nH]1 | 2.5 |  |
| O=C(N[C@@H](Cc1ccccc1F)C(=O)N1CCC(O)CC1)c1cc2cc(Cl)ccc2[nH]1 | 0.8 |  |
| O=C(N[C@@H](Cc1cccnc1)C(=O)N1CCC(O)CC1)c1cc2cc(Cl)ccc2[nH]1 | 26 |  |
| O=C(NC(Cc1ccccc1)C(=O)O)c1cc2cc(Cl)ccc2[nH]1 (stereo not given) | > 200 |  |
| O=C(N[C@@H](Cc1ccccc1)C(=O)N1CCC(O)CC1)c1cc2c([nH]1)CCCC2 | > 200 |  |
| COc1ccc(C[C@H](NC(=O)c2cc3cc(Cl)ccc3[nH]2)C(=O)N2CCC(O)CC2)cc1 | 4.5 |  |
| O=C(N[C@@H](Cc1ccccc1)C(=O)N1CCC(O)CC1)c1cc2cc(Cl)ccc2[nH]1 | 3.1 |  |
| O=C(N[C@@H](Cc1ccccc1)C(=O)N1CCC(O)CC1)c1cc2ccccc2[nH]1 | 0.91 |  |
| O=C(NC(Cc1ccccc1)C(=O)N1CCC(O)CC1)c1ccc[nH]1 (stereo not given) | > 200 |  |
| O=C(N[C@H](Cc1ccccc1)C(=O)N1CCC(O)CC1)c1cc2cc(Cl)ccc2[nH]1 | 100 |  |
| O=C(N[C@@H](Cc1ccc(Cl)cc1)C(=O)N1CCC(O)CC1)c1cc2cc(Cl)ccc2[nH]1 | 9.7 |  |
| O=C(N[C@@H](Cc1ccccc1)C(=O)N1CCC(O)CC1)c1cc2cc(F)ccc2[nH]1 | 75 |  |
| O=C(NC1(C(=O)N2CCC(O)CC2)CCCC1)c1cc2cc(Cl)ccc2[nH]1 | 100 |  |
| O=C(N[C@@H](Cc1ccc(F)cc1)C(=O)N1CCC(O)CC1)c1cc2cc(Cl)ccc2[nH]1 | 4 |  |
| O=C(N[C@@H](Cc1ccccc1Cl)C(=O)N1CCC(O)CC1)c1cc2cc(Cl)ccc2[nH]1 [ANALOGUE A] | 0.3 |  |
| CCCCC/C=C\C/C=C\C/C=C\C/C=C\CCCC(=O)NCCO [ANANDAMIDE] | > 200 |  |
| CCCCC/C=C\C/C=C\C/C=C\C/C=C\CCCC(=O)O [ARACHIDONIC ACID] | > 200 |  |
| Clc1ccc(C2(Cn3cncn3)OCCO2)c(Cl)c1 [AZACONAZOLE] | > 10 |  |
| c1ccc2[nH]cnc2c1 [BENZIMIDAZOLE] | > 200 |  |
| c1ccc(-c2ccc(C(c3ccccc3)n3ccnc3)cc2)cc1 (stereo not given) [BIFONAZOLE] | 0.342 |  |
| CCCNC(=O)NS(=O)(=O)c1ccc(Cl)cc1 [CHLORPROPAMIDE] | > 200 |  |

| Molecule | IC50 [1] [µM] | also measured |
| --- | --- | --- |
| CC(C)CCC[C@@H](C)[C@H]1CC[C@H]2[C@@H]3CC=C4C[C@@H](O)CC[C@]4(C)[C@H]3CC[C@]12C [CHOLESTEROL] | > 200 |  |
| Clc1ccccc1C(c1ccccc1)(c1ccccc1)n1ccnc1 [CLOTRIMAZOLE] | 0.13 |  |
| Clc1ccc(COC(Cn2ccnc2)c2ccc(Cl)cc2Cl)cc1 (stereo not given) [ECONAZOLE] | 0.05 |  |
| CC[C@H]1OC(=O)[C@H](C)[C@@H](O[C@H]2C[C@@](C)(OC)[C@@H](O)[C@H](C)O2)[C@H](C)[C@@H](O[C@@H]2O[C@H](C)C[C@H](N(C)C)[C@H]2O)[C@](C)(O)C[C@@H](C)C(=O)[C@H](C)[C@@H](O)[C@]1(C)O [ERYTHROMYCIN] | > 200 |  |
| COC1=CC(=O)C[C@@H](C)[C@]12Oc1c(Cl)c(OC)cc(OC)c1C2=O [GRISEOFULVIN] | 50 |  |
| CCC(C)n1ncn(-c2ccc(N3CCN(c4ccc(OCC5COC(Cn6cncn6)(c6ccc(Cl)cc6Cl)O5)cc4)CC3)cc2)c1=O (stereo not given) [ITRACONAZOLE] | 3.6 |  |
| CC(=O)N1CCN(c2ccc(OC[C@H]3CO[C@](Cn4ccnc4)(c4ccc(Cl)cc4Cl)O3)cc2)CC1 [KETOCONAZOLE] | 0.19 | Kd [2]: 8 µM |
| CC[C@H](C)C(=O)O[C@H]1C[C@@H](C)C=C2C=C[C@H](C)[C@H](CC[C@@H]3C[C@@H](O)CC(=O)O3)[C@H]21 [LOVASTATIN] | > 200 |  |
| Cn1cc[nH]c1=S [METHIMAZOLE] | > 200 |  |
| Cc1ncc([N+](=O)[O-])n1CCO [METRONIDAZOLE] | > 200 |  |
| Clc1ccc(COC(Cn2ccnc2)c2ccc(Cl)cc2Cl)c(Cl)c1 (stereo not given) [MICONAZOLE] | 0.2 |  |
| CC(=O)[C@H]1CC[C@H]2[C@@H]3CC=C4C[C@@H](O)CC[C@]4(C)[C@H]3CC[C@]12C [PREGNENOLONE] | > 200 |  |
| CC(=O)[C@H]1CC[C@H]2[C@@H]3CCC4=CC(=O)CC[C@]4(C)[C@H]3CC[C@]12C [PROGESTERONE] | > 200 |  |
| CO[C@H]1/C=C/O[C@@]2(C)Oc3c(C)c(O)c4c(O)c(c(/C=N/N5CCN(C)CC5)c(O)c4c3C2=O)NC(=O)/C(C)=C\C=C\[C@H](C)[C@H](O)[C@@H](C)[C@@H](O)[C@@H](C)[C@H](OC(C)=O)[C@@H]1C [RIFAMPIN] | 30 |  |
| Nc1ccc(S(=O)(=O)Nc2ccnn2-c2ccccc2)cc1 [SULFAPHENAZOLE] | > 200 |  |
| O=C1C(CC[S+]([O-])c2ccccc2)C(=O)N(c2ccccc2)N1c1ccccc1 (stereo not given) [SULFINPYRAZONE] | > 200 |  |
| CC(C)N1CCN(c2ccc(OC[C@H]3CO[C@](Cn4cncn4)(c4ccc(Cl)cc4Cl)O3)cc2)CC1 [TERCONAZOLE] | 3 |  |
| C[C@]12CC[C@H]3[C@@H](CCC4=CC(=O)CC[C@@]43C)[C@@H]1CC[C@@H]2O [TESTOSTERONE] | 50 |  |
| CCCCNC(=O)NS(=O)(=O)c1ccc(C)cc1 [TOLBUTAMIDE] | > 200 |  |
| Cc1cccc(N(C)C(=S)Oc2ccc3ccccc3c2)c1 [TOLNAFTATE] | 50 |  |
| OC(c1ccccc1)(c1cncnc1)c1ccc(Cl)cc1Cl (stereo not given) [TRIARIMOL] | > 10 |  |
| Lanosterol 14-alpha demethylase (Homo sapiens) (protein) MAAAAGMLLLGLLQAGGSVLGQAMEKVTGGNLLSMLLIACAFTLSLVYLIRLAAGHLVQLPAGVKSPPYIFSPIPFLGHAIAFGKSPIEFLENAYEKYGPVFSFTMVGKTFTYLLGSDAAALLFNSKNEDLNAEDVYSRLTTPVFGKGVAYDVPNPVFLEQKKMLKSGLNIAHFKQHVSIIEKETKEYFESWGESGEKNVFEALSELIILTASHCLHGKEIRSQLNEKVAQLYADLDGGFSHAAWLLPGWLPLPSFRRRDRAHREIKDIFYKAIQKRRQSQEKIDDILQTLLDATYKDGRPLTDDEVAGMLIGLLLAGQHTSSTTSAWMGFFLARDKTLQKKCYLEQKTVCGENLPPLTYDQLKDLNLLDRCIKETLRLRPPIMIMMRMARTPQTVAGYTIPPGHQVCVSPTVNQRLKDSWVERLDFNPDRYLQDNPASGEKFAYVPFGAGRHRCIGENFAYVQIKTIWSTMLRLYEFDLIDGYFPTVNYTTMIHTPENPVIRYKRRSK |  | Km [3]: 30 µM |
